Results: ChEMBL document CHEMBL1157061, “Polybioside, a neuroactive compound from the venom of the social wasp Polybia paulista” (J Nat Prod, 2010)
Calls of active or inactive are those of the source.

Experiments:
[1] = tested on: Rattus norvegicus; test: Neuronal activity in Wistar rat brain rhomboid nucleus assessed as c-Fos-immunoreactive neurons at 0.1 ug/ul, icv after 2 hrs by immunohistochemistry analysis; assay type: functional, tissue-based; settings: Rhomboidal nucleus
Procedure, shortened: (§1)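 Adult male Wistar rats (250-300 g) were acclimated for one week and handled twice daily. An ICV cannula was placed about 2 h before dosing. Compound was given ICV in 10 µL 0.9% saline; saline-only controls (n = 3). After 2 h, rats were perfused with 4% formaldehyde (pH 9.5). Coronal 30 µm sections were stained with rabbit anti-c-Fos (1:5000, 18 h, RT), biotinylated goat anti-rabbit, ABC and DAB, with thionin counterstain. Immunoreactive cells were counted in fixed areas; Student's t-test, p<0.05.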

[2] = tested on: Brain; test: Neuronal activity in Wistar rat brain anterior hyphalamic area assessed as c-Fos-immunoreactive neurons at 0.1 ug/ul, icv after 2 hrs by immunohistochemistry analysis; assay type: functional, tissue-based; procedure, shortened: as §1
[3] = tested on: Rattus norvegicus; test: Neuronal activity in Wistar rat brain piriform cortex assessed as c-Fos-immunoreactive neurons at 0.1 ug/ul, icv after 2 hrs by immunohistochemistry analysis; assay type: functional, tissue-based; procedure, shortened: as §1
[4] = tested on: Rattus norvegicus; test: Neuronal activity in Wistar rat brain lateral septal nucleus dorsal assessed as c-Fos-immunoreactive neurons at 0.1 ug/ul, icv after 2 hrs by immunohistochemistry analysis; assay type: functional, tissue-based; procedure, shortened: as §1
[5] = tested on: Brain; test: Neuronal activity in Wistar rat brain reuniens nucleus assessed as c-Fos-immunoreactive neurons at 0.1 ug/ul, icv after 2 hrs by immunohistochemistry analysis; assay type: functional, tissue-based; procedure, shortened: as §1
[6] = tested on: Hippocampus; test: Neuronal activity in Wistar rat brain hippocampus assessed as c-Fos-immunoreactive neurons at 0.1 ug/ul, icv after 2 hrs by immunohistochemistry analysis; assay type: functional, tissue-based; procedure, shortened: as §1
[7] = tested on: Rattus norvegicus; test: Neurotoxicity in Wistar rat assessed as convulsion at 10 ng/kg, icv after 5 mins; assay type: toxicity, organism-based; settings: in vivo, icv_or_intrathecal, 1e-05 mg/kg
Procedure, shortened: (§2)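 Adult male Wistar rats (250-300 g, acclimated one week) received 10 ng/kg ICV in 0.9% saline through a cannula placed about 2 h earlier. Behaviour was observed afterwards, including convulsions, piloerection and eye signs. Sensorimotor reflexes were scored by righting reflex and wire suspension test, with follow-up to recovery at 80 min.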

[8] = tested on: Rattus norvegicus; test: Neurotoxicity in Wistar rat assessed as loss of sensor motor reflexes at 10 ng/kg, icv after 30 mins by wire suspension test; assay type: toxicity, organism-based; settings: in vivo, icv_or_intrathecal, 1e-05 mg/kg, 0.5 h; procedure, shortened: as §2
[9] = tested on: Hypothalamus; test: Neuronal activity in Wistar rat brain paraventricular nucleus of hypothalamus assessed as c-Fos-immunoreactive neurons at 0.1 ug/ul, icv after 2 hrs by immunohistochemistry analysis; assay type: functional, tissue-based; procedure, shortened: as §1
[10] = tested on: Rattus norvegicus; test: Neurotoxicity in Wistar rat assessed as tonic clonic crises at 10 ng/kg, icv up to 10 mins; assay type: toxicity, organism-based; settings: in vivo, icv_or_intrathecal, 1e-05 mg/kg; procedure, shortened: as §2
[11] = tested on: Brain; test: Neuronal activity in Wistar rat brain dorsomedial hyphalamic nucleus assessed as c-Fos-immunoreactive neurons at 0.1 ug/ul, icv after 2 hrs by immunohistochemistry analysis; assay type: functional, tissue-based; procedure, shortened: as §1
[12] = tested on: Rattus norvegicus; test: Neurotoxicity in Wistar rat assessed as localized diffuse piloerection on head at 10 ng/kg, icv up to 10 mins; assay type: toxicity, organism-based; settings: in vivo, icv_or_intrathecal, 1e-05 mg/kg; procedure, shortened: as §2
[13] = tested on: Rattus norvegicus; test: Neurotoxicity in Wistar rat assessed as localized diffuse piloerection around neck at 10 ng/kg, icv up to 10 mins; assay type: toxicity, organism-based; settings: in vivo, icv_or_intrathecal, 1e-05 mg/kg; procedure, shortened: as §2
[14] = tested on: Brain; test: Neuronal activity in Wistar rat brain dorsal intermediate nucleus assessed as c-Fos-immunoreactive neurons at 0.1 ug/ul, icv after 2 hrs by immunohistochemistry analysis; assay type: functional, tissue-based; procedure, shortened: as §1
[15] = tested on: Rattus norvegicus; test: Neurotoxicity in Wistar rat assessed as partial closing of eyelids with porphyrin accumulation at 10 ng/kg, icv after 10 mins up to 30 mins; assay type: toxicity, organism-based, Eyelid; settings: in vivo, icv_or_intrathecal, 1e-05 mg/kg; procedure, shortened: as §2
[16] = tested on: Thalamus; test: Neuronal activity in Wistar rat brain paraventricular nucleus of thalamus assessed as c-Fos-immunoreactive neurons at 0.1 ug/ul, icv after 2 hrs by immunohistochemistry analysis; assay type: functional, tissue-based; procedure, shortened: as §1
[17] = tested on: Rattus norvegicus; test: Neurotoxicity in Wistar rat at 100 ng/kg, iv; assay type: toxicity, organism-based; settings: in vivo, 0.0001 mg/kg
Procedure, shortened: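 Given peripherally at 100 ng/kg through an intravenous catheter placed in Wistar rats anaesthetised with chloral hydrate (7%, 350 mg/kg ip), to test passage across the blood-brain barrier; behaviour was then observed.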

Measured: Activity

N=C(CCc1c[nH]cn1)O[C@H]1O[C@H](CO)[C@@H](O)[C@H](O)[C@H]1O [POLYBIOSIDE]
Toxic: [7] | [8] | [10] | [12] | [13] | [15] | [17]
active: [1] | [2] | [3] | [4] | [5] | [6] | [9] | [11] | [14] | [16]
